According to ChEMBL document CHEMBL3272099, “Antibacterial activity of N-(beta-styryl) formamides related to tuberin” (J Med Chem, 1978):
Converted amounts (≈) assume the structure as drawn. The source made the active and inactive calls. The rule behind the calls is not given here.

Columns and labels:
Mycolicibacterium phlei [1] = test: Antibacterial activity against Mycobacterium phlei; format: functional
In short: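 MIC by standard agar dilution, run in duplicate; estimated standard deviation under 0.15 log units; reported as log 1/MIC (molar).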

Staphylococcus aureus [2] = test: Antibacterial activity against Staphylococcus aureus at 200 ug/ml; format: functional, organism-based
[3] = C18 corasil-25 wt % MeOH partition coefficient, log K of the compound in 0.001 M phosphate buffer; details: pH 7.4
[4] = C18 corasil-octanol partition coefficient, log P of the compound in 0.01 M phosphate buffer at pH 7 by LC on C18 Corasil coated with 1-octanol; details: octanol/0.01 M phosphate buffer (C18 Corasil-octanol)
Staphylococcus aureus [5] = test: Antibacterial activity against Staphylococcus aureus; format: functional
Mycolicibacterium phlei [6] = test: Antibacterial activity against Mycobacterium phlei at 640 ug/ml; format: functional, organism-based

Row | Compound | MIC (Mycolicibacterium phlei [1]) [µg/mL] | log K [3] | logD [4] | MIC (Staphylococcus aureus [5]) [µg/mL] | Activity (Staphylococcus aureus [2]) | Activity (Mycolicibacterium phlei [6])
1 | CC(=O)Oc1ccc(/C=C/NC=O)cc1 | 640 (≈ 3120 µM) | 0.16 | 1.32 | – | inactive | –
2 | O=CN/C=C/c1cccc2ccccc12 | 80 (≈ 406 µM) | – | – | – | inactive | –
3 | N#Cc1ccc(/C=C/NC=O)cc1 | 640 (≈ 3720 µM) | 0.04 | 1.62 | – | inactive | –
4 | O=CN/C=C/c1ccccc1 | 640 (≈ 4350 µM) | 0.21 | 1.95 | 50 (≈ 340 µM) | – | –
5 | O=CN/C=C/c1ccco1 | – | – | – | – | inactive | inactive
6 | O=CN/C=C/C1CCCCC1 | 160 (≈ 1040 µM) | – | – | – | inactive | –
7 | O=CN/C=C/c1ccc(Br)cc1 | 160 (≈ 708 µM) | 0.96 | 2.87 | 100 (≈ 442 µM) | – | –
8 | Cc1ccc(/C=C/NC=O)cc1 | 40 (≈ 248 µM) | 0.66 | 2.45 | – | inactive | –
9 | O=CN/C=C/c1ccc(F)cc1 | 160 (≈ 969 µM) | 0.33 | 2.11 | – | inactive | –
10 | CCN(CC)c1ccc(/C=C/NC=O)cc1 | 320 (≈ 1470 µM) | – | 2.9 | – | inactive | –
11 | O=CN/C=C/c1ccc(O)cc1 | – | – | – | – | inactive | inactive
12 | CC(C)Oc1ccc(/C=C/NC=O)cc1 | 320 (≈ 1560 µM) | 0.93 | 2.61 | – | inactive | –

Now from value to molecule, other results behind:

Row | MIC (Mycolicibacterium phlei [1]) [µg/mL] | log K [3] | logD [4] | MIC (Staphylococcus aureus [5]) [µg/mL] | Compound | Activity (Staphylococcus aureus [2]) | Activity (Mycolicibacterium phlei [6])
13 | 40 (≈ 283 µM) | – | – | – | CCCCC/C=C/NC=O | inactive | –
14 | 80 (≈ 394 µM) | 1.71 | 3.82 | 200 (≈ 984 µM) | CC(C)(C)c1ccc(/C=C/NC=O)cc1 | – | –
15 | 80 (≈ 440 µM) | 0.79 | 2.7 | 200 (≈ 1100 µM) | O=CN/C=C/c1ccc(Cl)cc1 | – | –
16 | 640 (≈ 3360 µM) | 0.48 | 2.03 | – | CN(C)c1ccc(/C=C/NC=O)cc1 | inactive | –
17 | 80 (≈ 365 µM) | 1.62 | 3.32 | – | CCCCOc1ccc(/C=C/NC=O)cc1 | inactive | –
18 | 160 (≈ 586 µM) | 1.14 | 3.18 | 200 (≈ 732 µM) | O=CN/C=C/c1ccc(I)cc1 | – | –
19 | 40 (≈ 207 µM) | 0.77 | 2.55 | 100 (≈ 517 µM) | CSc1ccc(/C=C/NC=O)cc1 | – | –
20 | 80 (≈ 372 µM) | 1.09 | 3.06 | 100 (≈ 465 µM) | O=CN/C=C/c1ccc(C(F)(F)F)cc1 | – | –
21 | 40 (≈ 209 µM) | 0.65 | 2.31 | – | CCOc1ccc(/C=C/NC=O)cc1 | inactive | –
22 | 320 (≈ 1670 µM) | 0.24 | 1.94 | 3 (≈ 15.6 µM) | O=CN/C=C/c1ccc([N+](=O)[O-])cc1 | – | –
23 | 320 (≈ 2090 µM) | – | – | 25 (≈ 163 µM) | O=CN/C=C/c1cccs1 | – | –
24 | 20 (≈ 101 µM) | 1.16 | 3.22 | – | O=CN/C=C/c1ccc2ccccc2c1 | inactive | –
25 | 80 (≈ 451 µM) | 0.28 | 1.94 | – | COc1ccc(/C=C/NC=O)cc1 | inactive | –
26 | 320 (≈ 1110 µM) | 0.78 | 1.95 | – | O=CN/C=C/c1ccc(S(=O)(=O)c2ccccc2)cc1 | inactive | –
